Measurements as given in ChEMBL document CHEMBL1142436, “Design and synthesis of 4-substituted indolo[3,2-e][1,2,3]triazolo[1,5-a]pyrimidine derivatives with antitumor activity” (2008).

What was measured:
Assay type in all cases: functional
[1] = tested on: SN12C; assay: Growth inhibition of human SN12C cells after 48 hrs
In short: (§1)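 NCI 60-line screen: cells in RPMI 1640 with 5% FBS and 2 mM L-glutamine, plated at 5000–40000 cells/well, grown 24 h (37 °C, 5% CO₂), then exposed to five 10-fold or ½-log dilutions (DMSO stock) for 48 h. Fixed with TCA (final 10% for adherent cells, 16% for suspension cells), then SRB stained with absorbance at 515 nm. GI50 from percentage growth relative to time-zero and control wells.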

[2] = tested on: COLO 205; assay: Growth inhibition of human COLO205 cells after 48 hrs; settings: COLO 205, 48 h
In short: (§2)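 NCI ~60-line screen. Cells were grown in RPMI 1640 with 5% FBS and 2 mM L-glutamine and plated at 5000–40000 cells/well. After a 24 h preincubation, five drug concentrations from DMSO stocks were added for 48 h at 37 °C. Cells were TCA-fixed, stained with SRB and read at 515 nm. GI50 was taken from time-zero and control absorbances and reported as pGI50.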

[3] = tested on: RXF 393; assay: Growth inhibition of human RXF393 cells after 48 hrs; settings: RXF 393, 48 h; in short: as §2
[4] = tested on: HOP-62; assay: Growth inhibition of human HOP62 cells after 48 hrs; settings: HOP-62, 48 h; in short: as §2
[5] = tested on: PC-3; assay: Growth inhibition of human PC3 cells after 48 hrs; settings: PC-3, 48 h; in short: as §2
[6] = tested on: CCRF-CEM; assay: Growth inhibition of human CCRF-CEM cells after 48 hrs; in short: as §2
[7] = tested on: A549; assay: Growth inhibition of human A549 cells after 48 hrs; settings: A549, 48 h; in short: as §2
[8] = tested on: SF-268; assay: Growth inhibition of human SF268 cells after 48 hrs; settings: SF-268, 48 h; in short: as §2
[9] = tested on: OVCAR-8; assay: Growth inhibition of human OVCAR8 cells after 48 hrs; settings: OVCAR-8, 48 h; in short: as §2
[10] = tested on: SK-MEL-5; assay: Growth inhibition of human SK-MEL5 cells after 48 hrs; settings: SK-MEL-5, 48 h; in short: as §2
[11] = tested on: MOLT-4; assay: Growth inhibition of human MOLT4 cells after 48 hrs; settings: MOLT-4, 48 h; in short: as §2
[12] = tested on: SK-MEL-2; assay: Growth inhibition of human SK-MEL2 cells after 48 hrs; settings: SK-MEL-2, 48 h; in short: as §2
[13] = tested on: SK-MEL-28; assay: Growth inhibition of human SK-MEL28 cells after 48 hrs; settings: SK-MEL-28, 48 h; in short: as §2
[14] = Growth inhibition of human HS578T cells after 48 hrs; settings: Hs-578T; in short: as §2
[15] = tested on: SNB-19; assay: Growth inhibition of human SNB19 cells after 48 hrs; settings: SNB-19, 48 h; in short: as §1
[16] = tested on: UACC-257; assay: Growth inhibition of human UACC257 cells after 48 hrs; settings: UACC-257, 48 h; in short: as §1
[17] = tested on: TK-10; assay: Growth inhibition of human TK10 cells after 48 hrs; settings: TK-10, 48 h; in short: as §1
[18] = tested on: NCI/ADR-RES; assay: Growth inhibition of human NCI/ADR-RES cells after 48 hrs; in short: as §2
[19] = tested on: NCI-H460; assay: Growth inhibition of human NCI-H460 cells after 48 hrs; settings: NCI-H460, 48 h; in short: as §2
[20] = tested on: EKVX; assay: Growth inhibition of human EKVX cells after 48 hrs; in short: as §2
[21] = tested on: RPMI-8226; assay: Growth inhibition of human RPMI8226 cells after 48 hrs; settings: RPMI-8226, 48 h; in short: as §2
[22] = tested on: HT-29; assay: Growth inhibition of human HT29 cells after 48 hrs; settings: HT-29, 48 h; in short: as §2
[23] = tested on: HCT-116; assay: Growth inhibition of human HCT116 cells after 48 hrs; settings: HCT-116, 48 h; in short: as §2
[24] = tested on: HOP-92; assay: Growth inhibition of human HOP92 cells after 48 hrs; settings: HOP-92, 48 h; in short: as §2
[25] = tested on: UO-31; assay: Growth inhibition of human UO31 cells after 48 hrs; settings: UO-31, 48 h; in short: as §1
[26] = tested on: NCI-H322M; assay: Growth inhibition of human NCI-H322M cells after 48 hrs; in short: as §2
[27] = tested on: ACHN; assay: Growth inhibition of human ACHN cells after 48 hrs; in short: as §2
[28] = tested on: SF-295; assay: Growth inhibition of human SF295 cells after 48 hrs; settings: SF-295, 48 h; in short: as §2
[29] = tested on: 786-0; assay: Growth inhibition of human 786-0 cells after 48 hrs; settings: 786-0, 48 h; in short: as §2
[30] = tested on: NCI-H226; assay: Growth inhibition of human NCI-H226 cells after 48 hrs; settings: NCI-H226, 48 h; in short: as §2
[31] = tested on: MDA-MB-435; assay: Growth inhibition of human MDA-MB435 cells after 48 hrs; settings: MDA-MB-435, 48 h; in short: as §2
[32] = tested on: UACC-62; assay: Growth inhibition of human UACC62 cells after 48 hrs; settings: UACC-62, 48 h; in short: as §1
[33] = tested on: SF-539; assay: Growth inhibition of human SF539 cells after 48 hrs; settings: SF-539, 48 h; in short: as §2
[34] = tested on: KM12; assay: Growth inhibition of human KM12 cells after 48 hrs; settings: KM12, 48 h; in short: as §2
[35] = read-out: Log LC50 (the source's name) (converted)

For Cn1c2ccccc2c2c(=O)n(CCCC(=O)NCCc3c[nH]cn3)c3c(-c4ccccc4)nnn3c21, the GI50 [1] was 8.71 µM, the LC50 [1] was 39.8 µM and the TGI ([1]; read-out: pTGI (converted)) was 18.6 µM. For the same molecule, the GI50 [2] was 8.51 µM, the LC50 [2] was 44.7 µM and the TGI ([2]; read-out: pTGI (converted)) was 19.5 µM. It also gave a GI50 [3] of 7.41 µM, an LC50 [3] of 44.7 µM and a TGI ([3]; read-out: pTGI (converted)) of 18.2 µM. For the same molecule, the GI50 [4] was 7.59 µM, the LC50 [4] was 37.2 µM and the TGI ([4]; read-out: pTGI (converted)) was 17 µM. It also gave a GI50 [5] of 8.91 µM, an LC50 [5] of 44.7 µM and a TGI ([5]; read-out: pTGI (converted)) of 20 µM. The GI50 [6] was 1510 nM, the LC50 [6] was over 50.1 µM and the TGI ([6]; read-out: pTGI (converted)) was over 50.1 µM. It also gave a GI50 [7] of 12.9 µM, a CC50 [7, 35] of 45.7 µM and a TGI ([7]; read-out: pTGI (converted)) of 24 µM. For the same molecule, the GI50 [8] was 11.7 µM, the CC50 [8, 35] was over 50.1 µM and the TGI ([8]; read-out: pTGI (converted)) was 31.6 µM. The GI50 [9] was 10 µM, the LC50 [9] was 42.7 µM and the TGI ([9]; read-out: pTGI (converted)) was 20.9 µM. For the same molecule, the GI50 [10] was 9.12 µM, the LC50 [10] was 32.4 µM and the TGI ([10]; read-out: pTGI (converted)) was 17 µM. For the same molecule, the GI50 [11] was 3.98 µM, the LC50 [11] was over 50.1 µM and the TGI ([11]; read-out: pTGI (converted)) was 21.4 µM. For the same molecule, the GI50 [12] was 10.2 µM, the LC50 [12] was 42.7 µM and the TGI ([12]; read-out: pTGI (converted)) was 20.9 µM. It also gave a GI50 [13] of 8.91 µM, an LC50 [13] of 32.4 µM and a TGI ([13]; read-out: pTGI (converted)) of 17 µM. The GI50 [14] was 10.5 µM, the LC50 (50% lethal concentration) [14] was 49 µM and the TGI ([14]; read-out: pTGI (converted)) was 22.4 µM. For the same molecule, the GI50 [15] was 11.7 µM, the LC50 [15] was 49 µM and the TGI ([15]; read-out: pTGI (converted)) was 24 µM. It also gave a GI50 [16] of 12 µM, an LC50 [16] of 38.9 µM and a TGI ([16]; read-out: pTGI (converted)) of 21.4 µM. The GI50 [17] was 4.79 µM, the LC50 [17] was 26.9 µM and the TGI ([17]; read-out: pTGI (converted)) was 11.5 µM. For the same molecule, the GI50 [18] was over 50.1 µM, the LC50 (concentration killing 50% of cells) [18] was over 50.1 µM and the TGI ([18]; read-out: pTGI (converted)) was over 50.1 µM. The GI50 [19] was 11 µM, the LC50 [19] was over 50.1 µM and the TGI ([19]; read-out: pTGI (converted)) was 24.5 µM. It also gave a GI50 [20] of 10 µM, an LC50 [20] of over 50.1 µM and a TGI ([20]; read-out: pTGI (converted)) of 24 µM. For the same molecule, the GI50 [21] was 10.5 µM, the LC50 [21] was over 50.1 µM and the TGI ([21]; read-out: pTGI (converted)) was 28.8 µM. The GI50 [22] was 8.51 µM, the LC50 (concentration killing 50% of cells) [22] was 37.2 µM and the TGI ([22]; read-out: pTGI (converted)) was 17.8 µM. It also gave a GI50 [23] of 5.89 µM, an LC50 [23] of 32.4 µM and a TGI ([23]; read-out: pTGI (converted)) of 13.8 µM. For the same molecule, the GI50 [24] was 1350 nM, the LC50 [24] was 44.7 µM and the TGI ([24]; read-out: pTGI (converted)) was 5.5 µM. The GI50 [25] was 7.41 µM, the LC50 [25] was 29.5 µM and the TGI ([25]; read-out: pTGI (converted)) was 14.8 µM. It also gave a GI50 [26] of 11 µM, an LC50 [26] of over 50.1 µM and a TGI ([26]; read-out: pTGI (converted)) of 29.5 µM. It also gave a GI50 [27] of 9.77 µM, an LC50 [27] of 33.1 µM and a TGI ([27]; read-out: pTGI (converted)) of 17.8 µM. It also gave a GI50 [28] of 9.12 µM, an LC50 [28] of 34.7 µM and a TGI ([28]; read-out: pTGI (converted)) of 17.8 µM. It also gave a GI50 [29] of 2190 nM, an LC50 [29] of 26.9 µM and a TGI ([29]; read-out: pTGI (converted)) of 8.13 µM. The GI50 [30] was over 50.1 µM, the CC50 [30, 35] was over 50.1 µM and the TGI ([30]; read-out: pTGI) was over 50.1 µM. It also gave a GI50 [31] of 10.2 µM, an LC50 [31] of 39.8 µM and a TGI ([31]; read-out: pTGI (converted)) of 20 µM. It also gave a GI50 [32] of 9.77 µM, an LC50 [32] of 31.6 µM and a TGI ([32]; read-out: pTGI (converted)) of 17.8 µM. The GI50 [33] was 9.33 µM, the LC50 (concentration killing 50% of cells) [33] was 31.6 µM and the TGI ([33]; read-out: pTGI (converted)) was 17.4 µM. For the same molecule, the GI50 [34] was 8.13 µM, the LC50 [34] was 35.5 µM and the TGI ([34]; read-out: pTGI (converted)) was 17 µM.
